Reference: ChEMBL document CHEMBL2069266, “An expeditious regioselective synthesis of novel bioactive indole-substituted chromene derivatives via one-pot three-component reaction” (2012)

Tests used:
Type in all cases: functional
Conditions in all cases: read-out: DIZ
Salmonella enterica = test: Antibacterial activity against Salmonella enterica at 12 ug/well after 24 hrs by agar well diffusion method
Outline: (§1)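 Colonies subcultured from nutrient agar into nutrient broth, grown 37 °C for 18 h, then inoculated onto Mueller-Hinton agar plates (four plates). Wells cut with sterile 5 mm glass tube; […] of 100 µg/ml DMSO solution added per well; incubated 37 °C for 24 h before reading inhibition. Data from duplicate or triplicate experiments.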

Micrococcus luteus = test: Antibacterial activity against Micrococcus luteus at 12 ug/well after 24 hrs by agar well diffusion method; outline: as §1
Bacillus subtilis = test: Antibacterial activity against Bacillus subtilis at 12 ug/well after 24 hrs by agar well diffusion method; outline: as §1
Pseudomonas aeruginosa = test: Antibacterial activity against Pseudomonas aeruginosa at 12 ug/well after 24 hrs by agar well diffusion method; outline: as §1

SMILES | zone of inhibition at 12 µg/disc (Salmonella enterica) | zone of inhibition at 12 µg/disc (Micrococcus luteus) | zone of inhibition at 12 µg/disc (Bacillus subtilis) | zone of inhibition at 12 µg/disc (Pseudomonas aeruginosa)
NC1=C(C(=O)c2c[nH]c3ccccc23)C(c2ccc(F)cc2)c2c(ccc3ccccc23)O1 (centres undefined) | 6 mm | 30 mm | 11 mm | –
NC1=C(C(=O)c2c[nH]c3ccccc23)C(c2ccc(Cl)cc2)c2c(ccc3ccccc23)O1 (centres undefined) | 17 mm | 8 mm | – | –
NC1=C(C(=O)c2c[nH]c3ccccc23)C(c2ccc(Br)cc2)c2c(ccc3ccccc23)O1 (centres undefined) | – | 10 mm | – | –
NC1=C(C(=O)c2c[nH]c3ccccc23)C(c2cccc([N+](=O)[O-])c2)c2c(ccc3ccccc23)O1 (centres undefined) | – | 29 mm | 8 mm | –
COc1cccc(C2C(C(=O)c3c[nH]c4ccccc34)=C(N)Oc3ccc4ccccc4c32)c1 (centres undefined) | – | 35 mm | – | 17 mm
NC1=C(C(=O)c2c[nH]c3ccccc23)C(c2ccc(C3C(C(=O)c4c[nH]c5ccccc45)=C(N)Oc4ccc5ccccc5c43)cc2)c2c(ccc3ccccc23)O1 (centres undefined) | – | 7 mm | – | –
NC1=C(C(=O)c2c[nH]c3ccc(Br)cc23)C(c2ccc(Cl)cc2)c2c(ccc3ccccc23)O1 (centres undefined) | – | 45 mm | 6 mm | –
NC1=C(C(=O)c2c[nH]c3ccc(Br)cc23)C(c2ccc(Cl)cc2Cl)c2c(ccc3ccccc23)O1 (centres undefined) | – | 30 mm | – | –
NC1=C(C(=O)c2c[nH]c3ccc(Br)cc23)C(c2cccnc2)c2c(ccc3ccccc23)O1 (centres undefined) | 6 mm | 11 mm | – | –
NC1=C(C(=O)c2c[nH]c3ccc(Br)cc23)C(c2ccc(C3C(C(=O)c4c[nH]c5ccc(Br)cc45)=C(N)Oc4ccc5ccccc5c43)cc2)c2c(ccc3ccccc23)O1 (centres undefined) | – | 30 mm | 6 mm | –
Cc1[nH]c2ccccc2c1C(=O)C1=C(N)Oc2ccc3ccccc3c2C1c1ccc(Cl)cc1Cl (centres undefined) | 15 mm | 50 mm | – | 15 mm
CC[C@H]1OC(=O)[C@H](C)[C@@H](O[C@H]2C[C@@](C)(OC)[C@@H](O)[C@H](C)O2)[C@H](C)[C@@H](O[C@@H]2O[C@H](C)C[C@H](N(C)C)[C@H]2O)[C@](C)(O)C[C@@H](C)C(=O)[C@H](C)[C@@H](O)[C@]1(C)O [ERYTHROMYCIN] | 8 mm | 10 mm | 12 mm | 10 mm
CN(C)[C@@H]1C(O)=C(C(N)=O)C(=O)[C@@]2(O)C(O)=C3C(=O)c4c(O)cccc4[C@@](C)(O)[C@H]3C[C@@H]12 [TETRACYCLINE] | 7 mm | 16 mm | 14 mm | 18 mm
